eIF4H FP inh: inhibitors of RNA binding by human eIF4H; Q15056; eIF4H fluorescence polarization binding assay; inhibition, % at 35 µM; hit rate 0.94% among 290,000; AID 2012;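 note: calls also rest on retests at 20 µM and on dose response follow-up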
core dimer inh: blocks dimerization of HCV core protein; inhibition, % at 5 µM; TR-FRET GST/Flag-core106 dimerization, 1536-well; hit rate 0.33% among 300,000;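 active = inhibition above the mean of all tested compounds plus 3 SD, set per screening campaign, cut at about 45% in these data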
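System: GST/Flag-tagged HCV core106 proteins. Incubation: compound-protein-antibody incubation 4 h at 22.5 °C. Technique: HTRF with 340 nm excitation, 617/671 nm emission. Medium: KF-containing HEPES buffer, pH 7.45, DTT, CHAPS, BSA. Read-out: inhibition (%) from 671 over 617 nm ratio. Also added: Eu(K)-anti-GST 90 ng/mL plus XL665-anti-Flag 1 µg/mL.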
FID counter: displaces DNA intercalator in HCV helicase counter-screen. DNA fluorescent intercalator displacement, fluorescence. inhibition, % at 7.9 µM. hit rate 0.17% among 290,000; in the data active = inhibition above about 37%;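 note: 0% = vehicle and 100% = reference compound; higher means more ethidium bromide displaced from hairpin DNA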
NS3 helicase inh: inhibitors of Hepatitis C virus NS3 helicase. NS3 helicase DNA unwinding, Cy5 molecular beacon fluorescence. inhibition, % at 10.9 µM. hit rate 0.56% among 290,000. AID 1800;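 active = inhibition above the mean of all tested compounds plus 3 SD, set per campaign, cut at about 35% in these data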;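 note: 0% = DMSO wells and 100% = thioflavine S control wells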
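System: HCV NS3 helicase fragment; control set: DMSO and thioflavine S; technique: Cy5 fluorescence at 0 and 60 min, beacon hairpin quenching; reagent: beacon DNA duplex substrate plus ATP; replicates: singlicate; schedule: 1 h reaction at 25 °C, ATP-initiated; medium: MOPS buffer pH 6.5 with MgCl2, DTT, Tween20, BSA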
PABP FP inh: PABP-poly(A) binding inhibition. PABP-poly(A) RNA binding, fluorescence polarization. inhibition, % at 35 µM. hit rate 1% among 290,000;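 note: calls also rest on retests at 20 µM and on dose response follow-up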
MLLE-PAM2 inh: inhibitors of microRNA-mediated deadenylation, human PABP1 MLLE binding | P11940 | GST-MLLE / FITC-PAM2 fluorescence polarization | inhibition, % at 20 µM | hit rate 0.36% among 360,000 | AID 588489; in the data active = inhibition above about 35%, passing the limit was not always enough;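 note: plate controls were DMSO wells with GST-MLLE for no effect and wells lacking GST-MLLE protein for full effect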
The depositor's hits bear a star; ? = inconclusive; nt = no result given; + = active, no number. An excerpt weighted towards active compounds, which were near 2% of everything screened. Unless noted, the rule behind the calls is not given here.

SMILES	eIF4H FP inh	core dimer inh	FID counter	NS3 helicase inh	PABP FP inh	MLLE-PAM2 inh
O=C1NC(c2cccs2)Nc2sc3c(c21)CCCC3 (stereo unspecified)	6.1	-0.1	2.1	6.9	2.6	25.4
COc1ccc2c(CC(=O)Nc3ccc(OC)c(NS(=O)(=O)c4ccc(F)cc4)c3)coc2c1	-1.5	68.0*	-9.7	-10.4	-6.4	-13.3
O=C(Nc1cccc(Cl)c1)c1cc(N=Nc2ccc([N+](=O)[O-])cc2Cl)ccc1O	80.6	3.1	14.2	25.6	5.7*	-4.8
O=C(Cc1ccc(Cl)cc1)SCc1ccccc1	nt	nt	nt	nt	nt	14.2
CN(Cc1ccccc1)C(=O)c1ccc(NC(=O)Cc2ccc(NC(=O)C3CCCN(C(=O)C4CC4)C3)cc2)cc1 (stereo unspecified)	nt	nt	nt	nt	nt	15.1
O=C(NC1(C(F)(F)F)N=C2SCCN2C1=O)c1ccccc1 (stereo unspecified)	-7.2	-2.6	-10.6	4.6	8.2	29.6
Cc1oc(C)c2c(=O)ccc3c(c12)OC(N)=C(C#N)C3c1ccc(F)cc1 (stereo unspecified)	69.9*	46.1*	-14.2	31.4	112.2*	-55.4
COc1ccc(N2Cc3cccc(C(=O)N4CCOCC4)c3C2=O)cc1	-10.7	-3.6	-6.8	2.2	-10.0	-17.3
CSc1nc(NCc2ccco2)c2c3c(sc2n1)CN(C)CC3	55.6	8.7	3.6	9.1	-0.4	nt
CCCCn1c(N)c(N(C(=O)CSc2nncn2-c2ccccc2)C2CCCC2)c(=O)[nH]c1=O	nt	nt	nt	nt	nt	-11.1
CCOc1ccc(CN2CCC(n3nccc3NC(=O)CCCc3ccccc3)CC2)cc1	-1.5	2.7	38.2*	-39.5	-3.1	-2.9
CC1(N2CCCCC2)C(=O)c2ccccc2C1=O	+	1.3	0.9	-4.3	50.1*	9.7
Cc1ccc2nc(N3CCN(S(=O)(=O)c4ccc(C)c(Cl)c4)CC3)c(C#N)cc2c1	-4.2	61.9*	-1.6	-8.3	-4.2	-0.5
CCOc1cccc2cc(-c3nnc(NCc4ccco4)s3)c(=O)oc12	10.3	30.8	2.4	15.4	-1.7	8.6
N#Cc1ccccc1S(=O)(=O)N1CCN(CC(O)COc2ccccc2F)CC1 (stereo unspecified)	4.1	-2.8	-7.1	-9.0	13.3	-8.7
Cc1ccn2cc(CC(=O)O)nc2c1	?	0.9	1.9	-3.6	43.3*	17.5
CN1C(=O)c2ccc(N3CCCC3)cc2C1=O	71.5*	-1.6	-8.4	15.9	77.6*	9.8
COc1ccc(OC)c(NC(=O)C2(C)CCN2Cc2ccccc2Cl)c1 (stereo unspecified)	nt	nt	nt	nt	nt	4.7
O=C(N/N=C/c1ccc([N+](=O)[O-])o1)c1cn2ccc3ccccc3c2n1	82.3*	-2.7	-4.2	3.2	69.0*	-2.1
CCCn1nnc(NC(=S)NC(=O)/C=C/c2ccco2)n1	79.6*	-1.1	-14.6	21.4	26.2*	21.2
O=C(OCc1cc(=O)n2ccsc2n1)c1ccc(OC(F)F)cc1	nt	nt	nt	nt	nt	-7.9
Cc1c(-n2c(O)c(C3=c4ccccc4=NC3=O)sc2=O)c(=O)n(-c2ccccc2)n1C	-7.7	-1.1	-2.5	6.9	2.1	46.9*
O=C(CN1c2cccc3cccc(c23)S1(=O)=O)Nc1ccc(S(=O)(=O)N2CCOCC2)cc1	18.0	56.1*	-18.8	7.7	3.5	-5.0
CC(Nc1ccc(Br)cc1)C(=O)NC(=O)NC1CCCCC1 (stereo unspecified)	nt	nt	nt	nt	nt	8.6
CCCCN1C(=O)C(O)=C(C(C)=O)C1c1ccccc1[N+](=O)[O-] (stereo unspecified)	-1.0	1.0	2.1	-0.2	9.7	-0.1
SMILES	eIF4H FP inh	core dimer inh	FID counter	NS3 helicase inh	PABP FP inh	MLLE-PAM2 inh
CCC(=O)c1ccc(NC(C)=O)cc1O	76.9*	-1.6	0.5	-0.6	50.6*	2.8
COc1cccc(S(=O)(=O)N(C)C[C@H]2OCc3cnnn3CCCC(=O)N([C@H](C)CO)C[C@H]2C)c1	nt	nt	nt	nt	nt	5.9
COc1ccc(Cc2c(-c3cccc(Br)c3)nc3c(C)cc(Br)cn23)c(C)c1	nt	nt	nt	nt	nt	-13.4
O=C(N/N=C/C=C/c1ccccc1)c1cccnc1	2.1	-9.1	-7.2	5.0	-7.8	-2.2
CCC(C)(C)n1nnnc1CN(Cc1ccco1)Cc1cc2cc3c(cc2[nH]c1=O)OCO3	-2.9	11.2	-8.4	-1.5	48.5	39.8*
O=C(Nc1ccc(-c2nc3ccccc3s2)c(OC(=O)c2ccccc2)c1)c1ccccc1	-4.8	57.7*	-2.3	11.2	-7.6	3.7
COC(=O)c1c(C)[nH]c(O)c1C=Nc1ccc(Oc2ccccc2)cc1	?	-10.8	5.1	-4.7	1.7	-83.6
CC1CCC(NC(=O)CN2CCN(S(=O)(=O)c3ccc(Br)s3)CC2)CC1 (stereo unspecified)	nt	nt	nt	nt	nt	-0.4
CCOC(=O)c1c(-c2ccc(F)cc2)csc1NC(=O)C1CC=CCC1C(=O)O (stereo unspecified)	?	10.4	-40.0	35.2	?	38.8
Cc1sccc1C1C(C#N)=C(N)SC(N)=C1C#N	121.0	59.5*	-3.7	15.5	113.6	nt
Cc1nnc(NC(=O)C2CCN(S(=O)(=O)c3ccc(F)c(F)c3)CC2)o1	nt	nt	nt	nt	nt	-7.9
Cc1nc2ccccc2cc1C(=O)N/N=C/c1ccco1	87.3*	-7.1	1.6	-11.8	-17.9	-4.5
O=C(NCCc1ccccc1Cl)c1cc(COc2ccc(F)cc2F)on1	-19.9	1.5	-23.3	-11.5	0.9	-14.0
COc1cccc(-c2nc(CSCC(=O)NCC3CCCO3)c(C)o2)c1 (stereo unspecified)	-5.3	-2.7	-21.4	8.4	-1.0	45.6*
Cc1ccc(NC(=O)CCS(=O)(=O)c2ccccc2)cc1S(=O)(=O)N1CCCCCC1	nt	nt	nt	nt	nt	3.8
COc1ccc2c(c1)c(=O)oc1c(C)c(OCc3cc(C(=O)O)oc3C)ccc12	83.9	12.5	-14.1	11.6	8.0*	1.6
O=C(O)c1ccc(Cn2cnc3scc(-c4ccccc4)c3c2=O)cc1	-4.7	1.4	-35.2	6.1	0.3	-10.1
O=C(Nc1nc(-c2ccccc2)cs1)C1CCCN(S(=O)(=O)c2cccc([N+](=O)[O-])c2)C1 (stereo unspecified)	2.8	46.1*	3.9	-1.7	-6.2	-10.6
Cc1nnc(SCC(=O)Nc2ccc3c(c2)OCO3)n(N)c1=O	+	1.4	-3.5	5.5	80.7*	13.9
Cc1cc(C)n2c(SCC(O)=C(C#N)c3nc4ccccc4[nH]3)nnc2n1	nt	nt	nt	nt	nt	-22.1
CC(Oc1ccccc1F)c1nnc(SCC(=O)N(c2ccccc2)C2CCS(=O)(=O)C2)o1 (stereo unspecified)	nt	nt	nt	nt	nt	-14.0
Cc1ccc(S(=O)(=O)CCSc2cccc(C(=O)O)c2)cc1	4.8	0.1	-11.6	11.4	9.3	44.0*
COc1cc2c(C#N)c(N3CCOCC3)nc(N)c2c(N)n1	-2.2	-3.4	1.2	1.6	-9.8	18.6
CC(=O)c1ccc(NC(=S)NC(=O)/C=C/c2ccco2)cc1	61.9*	-9.5	-21.2	29.8	28.5*	25.6
COc1cccc(NC(=S)N(CCCN2CCCC2)Cc2cccn2Cc2ccc(Cl)cc2)c1	-10.9	-4.9	36.9*	-83.3	1.8	-59.3
